ChEMBL document CHEMBL1649289, “Paradoxical growth of Candida dubliniensis does not preclude in vivo response to echinocandin therapy” (2009)
≈ marks a conversion by molar mass, not a printed value. Starred links: 1 amine or outer side, 2 acyl side, 3 side chain; linkers in the order of their positions; H or OH if unused. Positions of bridges follow the written chain, without caps; N, C: chain ends. Non-standard residues stand in square brackets, D forms with d. Residues, ends and D or L forms follow the SMILES beside them. *: point of attachment. hTyr(3S-OH,4S-OH,3'-OSO3H) = N[C@H](C(=O)O)[C@H](O)[C@@H](O)c1ccc(O)c(OS(=O)(=O)O)c1; Orn(4R-OH,5R-OH) = O=C([C@H](C[C@@H](O)[C@@H](O)N[*:3])N[*:1])[*:2]; Pro(3S-OH,4S-Me) = C[C@H]1CN[C@H](C(=O)O)[C@H]1O; X1 = CCCCCOc1ccc(-c2cc(-c3ccc(C(=O)*)cc3)no2)cc1; Gln(3R-OH) = NC(=O)C[C@@H](O)[C@H](N)C(=O)O; Hyp = O=C(O)[C@@H]1C[C@@H](O)CN1

Tests used:
Assay type in all cases: functional
Candida dubliniensis [1] = test: Antifungal activity against Candida dubliniensis 9453 after 24 hrs; conditions: Candida dubliniensis, 9453, 24 h
In short: (§1)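 CLSI M27-A3 broth microdilution. Yeast inoculum was adjusted with a hemocytometer. MIC was read at 24 h or 48 h as the lowest concentration giving 50% growth inhibition.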

Candida dubliniensis [2] = test: Antifungal activity against Candida dubliniensis 10031 after 24 hrs; conditions: Candida dubliniensis, 10031, 24 h; in short: as §1
Candida dubliniensis [3] = test: Antifungal activity against Candida dubliniensis 10033 by hemocytometry
In short: (§2)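 Minimal fungicidal concentration from the broth dilution test, defined as the lowest drug level giving ≥99.9% reduction in CFU/ml. Inocula were adjusted by hemocytometer.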

Candida dubliniensis [4] = test: Antifungal activity against Candida dubliniensis 9456 after 48 hrs; conditions: Candida dubliniensis, 9456, 48 h; in short: as §1
Candida dubliniensis [5] = test: Antifungal activity against Candida dubliniensis 9456 by hemocytometry; in short: as §2
Candida dubliniensis [6] = test: Antifungal activity against Candida dubliniensis FMR 10034 infected in OF1 mouse assessed as fungal count in spleen at 1 mg/kg/day, iv […]
In short: (§3)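 Immunocompetent male OF1 mice, 10 per group, were challenged i.v. with 1.5 × 10^7 CFU. Drug was given i.v. once daily at 1 or 10 mg/kg for 3 days, starting 24 h post-challenge; controls were untreated. Mice were killed 1 day after the last dose. Kidneys and spleen were homogenized in saline, serial 10-fold dilutions were plated on Sabouraud agar at 35°C for 3 days, and mean log10 CFU was reported.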

Candida dubliniensis [7] = test: Antifungal activity against Candida dubliniensis FMR 10032 infected in immunosuppressed OF1 mouse assessed as fungal count in kidney at 1 mg/kg/day, iv […]
In short: (§4)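 Male OF1 mice, 10 per group, were immunosuppressed on infection day with cyclophosphamide 200 mg/kg i.p. plus 5-fluorouracil 150 mg/kg i.v., then challenged i.v. with 1.5 × 10^5 CFU. Drug was given at 1 mg/kg i.v. once daily for 5 days, starting 24 h after challenge. One day after treatment ended, kidney and spleen homogenates were plated in 10-fold dilutions on Sabouraud agar (35°C, 3 days) and mean log10 CFU was reported.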

Candida dubliniensis [8] = test: Antifungal activity against Candida dubliniensis 10032 by hemocytometry; in short: as §2
Candida dubliniensis [9] = test: Antifungal activity against Candida dubliniensis 10033 after 48 hrs; conditions: Candida dubliniensis, 10033, 48 h; in short: as §1
Candida dubliniensis [10] = test: Antifungal activity against Candida dubliniensis FMR 10034 infected in immunosuppressed OF1 mouse assessed as fungal count in kidney at 1 mg/kg/day, iv […]; in short: as §4
Candida dubliniensis [11] = test: Antifungal activity against Candida dubliniensis 10031 after 48 hrs; conditions: Candida dubliniensis, 10031, 48 h; in short: as §1
Candida dubliniensis [12] = test: Antifungal activity against Candida dubliniensis 10034 after 48 hrs; conditions: Candida dubliniensis, 10034, 48 h; in short: as §1
Candida dubliniensis [13] = test: Antifungal activity against Candida dubliniensis 9453 after 48 hrs; conditions: Candida dubliniensis, 9453, 48 h; in short: as §1
Candida dubliniensis [14] = test: Antifungal activity against Candida dubliniensis 10031 by hemocytometry; in short: as §2
Candida dubliniensis [15] = test: Antifungal activity against Candida dubliniensis FMR 10034 infected in OF1 mouse assessed as fungal count in kidney at 10 mg/kg/day, iv […]; in short: as §3
Candida dubliniensis [16] = test: Antifungal activity against Candida dubliniensis 10032 after 48 hrs; conditions: Candida dubliniensis, 10032, 48 h; in short: as §1
Candida dubliniensis [17] = test: Antifungal activity against Candida dubliniensis 10034 assessed as compound concentration at which paradoxical growth of observed after 48 hrs
In short: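 In the same broth dilution (CLSI M27-A3) tests, read at 24 or 48 h, this is the range of drug concentrations over which paradoxical growth appeared. It was not set when growth occurred across the whole tested range (trailing).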

Candida dubliniensis [18] = test: Antifungal activity against Candida dubliniensis 10035 after 24 hrs; conditions: Candida dubliniensis, 10035, 24 h; in short: as §1
Candida dubliniensis [19] = test: Antifungal activity against Candida dubliniensis 10033 after 24 hrs; conditions: Candida dubliniensis, 10033, 24 h; in short: as §1
Candida dubliniensis [20] = test: Antifungal activity against Candida dubliniensis FMR 10034 infected in OF1 mouse assessed as fungal count in kidney at 1 mg/kg/day, iv […]; in short: as §3
Candida dubliniensis [21] = test: Antifungal activity against Candida dubliniensis 10034 after 24 hrs; conditions: Candida dubliniensis, 10034, 24 h; in short: as §1
Candida dubliniensis [22] = test: Antifungal activity against Candida dubliniensis 9456 after 24 hrs; conditions: Candida dubliniensis, 9456, 24 h; in short: as §1
Candida dubliniensis [23] = test: Antifungal activity against Candida dubliniensis FMR 10032 infected in immunosuppressed OF1 mouse assessed as fungal count in spleen at 1 mg/kg/day, iv […]; in short: as §4
Candida dubliniensis [24] = test: Antifungal activity against Candida dubliniensis FMR 10032 infected in OF1 mouse assessed as fungal count in kidney at 1 mg/kg/day, iv […]; in short: as §3
Candida dubliniensis [25] = test: Antifungal activity against Candida dubliniensis 10034 by hemocytometry; in short: as §2
Candida dubliniensis [26] = test: Antifungal activity against Candida dubliniensis FMR 10032 infected in OF1 mouse assessed as fungal count in kidney at 10 mg/kg/day, iv […]; in short: as §3
Candida dubliniensis [27] = test: Antifungal activity against Candida dubliniensis FMR 10032 infected in OF1 mouse assessed as fungal count in spleen at 1 mg/kg/day, iv […]; in short: as §3
Candida dubliniensis [28] = test: Antifungal activity against Candida dubliniensis 10035 after 48 hrs; conditions: Candida dubliniensis, 10035, 48 h; in short: as §1
Candida dubliniensis [29] = test: Antifungal activity against Candida dubliniensis 9453 by hemocytometry; in short: as §2
Candida dubliniensis [30] = test: Antifungal activity against Candida dubliniensis FMR 10034 infected in OF1 mouse assessed as fungal count in spleen at 10 mg/kg/day, iv […]; in short: as §3
Candida dubliniensis [31] = test: Antifungal activity against Candida dubliniensis FMR 10034 infected in immunosuppressed OF1 mouse assessed as fungal count in spleen at 1 mg/kg/day, iv […]; in short: as §4
Candida dubliniensis [32] = test: Antifungal activity against Candida dubliniensis 10032 after 24 hrs; conditions: Candida dubliniensis, 10032, 24 h; in short: as §1
Candida dubliniensis [33] = test: Antifungal activity against Candida dubliniensis FMR 10032 infected in OF1 mouse assessed as fungal count in spleen at 10 mg/kg/day, iv […]; in short: as §3

MIC50 (Candida dubliniensis [1]): 0.125 µg/mL (≈ 0.0984 µM)
MIC50 (Candida dubliniensis [2]): 0.125 µg/mL (≈ 0.0984 µM)
MIC50 (Candida dubliniensis [4]): 0.125 µg/mL (≈ 0.0984 µM)
MIC50 (Candida dubliniensis [9]): 0.25 µg/mL (≈ 0.197 µM)
MIC50 (Candida dubliniensis [11]): 0.125 µg/mL (≈ 0.0984 µM)
MIC50 (Candida dubliniensis [12]): 0.125 µg/mL (≈ 0.0984 µM)
MIC50 (Candida dubliniensis [13]): 0.125 µg/mL (≈ 0.0984 µM)
MIC50 (Candida dubliniensis [16]): 0.125 µg/mL (≈ 0.0984 µM)
MIC50 (Candida dubliniensis [18]): 0.03 µg/mL (≈ 0.0236 µM)
MIC50 (Candida dubliniensis [19]): 0.125 µg/mL (≈ 0.0984 µM)
MIC50 (Candida dubliniensis [21]): 0.06 µg/mL (≈ 0.0472 µM)
MIC50 (Candida dubliniensis [22]): 0.06 µg/mL (≈ 0.0472 µM)
MIC50 (Candida dubliniensis [28]): 0.03 µg/mL (≈ 0.0236 µM)
MIC50 (Candida dubliniensis [32]): < 0.03 µg/mL
Structure (SMILES): CCCCCOc1ccc(-c2cc(-c3ccc(C(=O)N[C@H]4C[C@@H](O)[C@@H](O)NC(=O)[C@@H]5[C@@H](O)[C@@H](C)CN5C(=O)[C@H]([C@H](O)CC(N)=O)NC(=O)[C@H]([C@H](O)[C@@H](O)c5ccc(O)c(OS(=O)(=O)O)c5)NC(=O)[C@@H]5C[C@@H](O)CN5C(=O)[C@H]([C@@H](C)O)NC4=O)cc3)no2)cc1 [MICAFUNGIN] (X1-[Orn(4R-OH,5R-OH)]T[Hyp][hTyr(3S-OH,4S-OH,3'-OSO3H)][Gln(3R-OH)][Pro(3S-OH,4S-Me)]; lactam 1-C)
MFC (Candida dubliniensis [3]): 2 µg/mL (≈ 1.57 µM)
MFC (Candida dubliniensis [5]): > 16 µg/mL
log10cfu (Candida dubliniensis [6]): 4.79
log10cfu (Candida dubliniensis [7]): 5.47
MFC (Candida dubliniensis [8]): 4 µg/mL (≈ 3.15 µM)
log10cfu (Candida dubliniensis [10]): 6.47
MFC (Candida dubliniensis [14]): > 16 µg/mL
log10cfu (Candida dubliniensis [15]): 4.69
Activity (Candida dubliniensis [17]): 2 µg/mL
log10cfu (Candida dubliniensis [20]): 6.33
log10cfu (Candida dubliniensis [23]): 2.62
log10cfu (Candida dubliniensis [24]): 4.25
MFC (Candida dubliniensis [25]): > 16 µg/mL
log10cfu (Candida dubliniensis [26]): 3.23
log10cfu (Candida dubliniensis [27]): 3.97
MFC (Candida dubliniensis [29]): > 16 µg/mL
log10cfu (Candida dubliniensis [30]): 4.18
log10cfu (Candida dubliniensis [31]): 3.26
log10cfu (Candida dubliniensis [33]): 3.58
